Results of several laboratories.
Target: Cytoplasmic tyrosine-protein kinase BMX (BMX, Homo sapiens, UniProt P51813)
Residues used in one study (P51813 1-675): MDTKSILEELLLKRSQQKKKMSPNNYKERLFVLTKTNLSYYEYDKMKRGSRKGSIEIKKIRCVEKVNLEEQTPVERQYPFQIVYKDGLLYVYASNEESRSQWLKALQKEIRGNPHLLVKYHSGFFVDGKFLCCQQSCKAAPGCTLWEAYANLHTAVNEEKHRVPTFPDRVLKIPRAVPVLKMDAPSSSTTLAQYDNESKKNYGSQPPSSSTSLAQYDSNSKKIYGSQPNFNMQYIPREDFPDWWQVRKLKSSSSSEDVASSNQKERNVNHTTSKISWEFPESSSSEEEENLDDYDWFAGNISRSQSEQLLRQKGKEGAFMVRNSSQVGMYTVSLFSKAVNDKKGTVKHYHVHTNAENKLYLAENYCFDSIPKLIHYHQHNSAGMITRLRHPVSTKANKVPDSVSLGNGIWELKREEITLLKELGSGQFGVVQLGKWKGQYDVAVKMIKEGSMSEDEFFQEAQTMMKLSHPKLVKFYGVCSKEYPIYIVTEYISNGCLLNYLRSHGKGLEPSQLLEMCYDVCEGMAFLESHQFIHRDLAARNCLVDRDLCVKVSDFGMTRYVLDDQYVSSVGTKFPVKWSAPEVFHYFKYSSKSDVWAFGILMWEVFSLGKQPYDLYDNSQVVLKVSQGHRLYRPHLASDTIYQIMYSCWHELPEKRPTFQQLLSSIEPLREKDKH

SMILES	read-out	action	method	tested at	quantity	result
CCn1cnc2c(Nc3cccc(Cl)c3)nc(N[C@H]3CCCC[C@H]3N)nc21	enzyme activity	inhibitor	–	0.5 µM	remaining activity	90.7%
COc1ncccc1-c1cnn2ccc(N3CCN(C(=O)OC(C)C)CC3)nc12	binding	–	competition with immobilised ligand	1 µM	remaining binding	91%
Cn1cc(-c2cccc(N3CCc4c(sc5c4CC(C)(C)C5)C3=O)c2CO)cc(Nc2ccncn2)c1=O	enzyme activity	inhibitor	–	1 µM	inhibition	49%
O=c1[nH]c2ccccc2n1C1CCN(Cc2ccc(-c3[nH]c4cc5ncnc5cc4nc3-c3ccccc3)cc2)CC1	cell-free assay	–	–	0.5 µM	remaining signal	108%
N#CC1(c2ccccn2)CCN(Cc2cc(C(=O)O)c(=O)n3ccccc23)CC1	cell-free assay	–	competition with immobilised ligand	1 µM	remaining binding	88%
Nc1ncc(-c2nc(N3CCOCC3)nc(N3CCOCC3)n2)c(C(F)F)n1	binding	–	competition with immobilised ligand	10 µM	remaining binding	86%
Cn1cc(-c2cc(F)cc(N3CCn4c(cc5c4CCCC5)C3=O)c2CO)cc(Nc2ccc(N3CCN(C4COC4)CC3)cn2)c1=O	enzyme activity	inhibitor	–	0.1 µM	inhibition	37%
C#Cc1n[nH]c2c(-c3cn([C@@H](C)c4ccccc4)c(=O)[nH]c3=O)cc(F)cc12	enzyme activity	inhibitor	–	0.1 µM	inhibition	-7.4%
Cc1nn(C)cc1-c1nc2c(N3CCN(Cc4ccc(Cl)cc4)CC3)c(Cl)cnc2[nH]1	binding	–	competition with immobilised ligand	1 µM	remaining binding	100%
C#Cc1n[nH]c2c(-c3cn([C@@H](C)c4ccccn4)c(=O)[nH]c3=O)cc(F)cc12	enzyme activity	inhibitor	–	0.1 µM	inhibition	-1.6%
Cn1cncc1[C@@](O)(COc1ccc(C#N)cc1-c1ccc(OC(F)(F)F)cc1)c1ccc(C#N)cc1	cell-free assay	–	competition with immobilised ligand	1 µM	remaining binding	64%
